Experimental data reported in ChEMBL document CHEMBL1136227, “Regulation of gene expression by synthetic dimerizers with novel specificity” (Bioorg Med Chem Lett, 2003).
pEC50, pIC50: −log10 of the molar value.

Legend:
[1] = molecular target: Peptidyl-prolyl cis-trans isomerase FKBP1A (Homo sapiens, UniProt P62942, F36V); test: Inhibition of binding to Phe36Val (F36V) mutant of FK506 binding protein 12
How it was run: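 Fluorescence polarization competition assay with F36V-FKBP12, testing monomeric FKBP ligands. IC50 = monomer concentration reducing probe binding by 50%.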

HT-1080 [2] = test: (§1) Compound was induced transcription stably transfected with constructs encoding separate DNA-binding domain and activation domain proteins in HT1080 human fibrosarcoma cells; assay type: functional, cell-based
How it was run: (§2)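 HT1080 human fibrosarcoma cells, transiently or stably transfected with separate DNA-binding domain and activation domain fusions, each carrying three tandem F36V-FKBP copies, plus a SEAP reporter responsive to the reconstituted factor. Dimerizer titrated; secreted SEAP measured. EC50 = dimerizer concentration giving 50% of peak SEAP expression; peak level also expressed relative to a reference dimerizer.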

HT-1080 [3] = test: (§3) Compound was induced transcription in transiently transfected with constructs encoding separate DNA-binding domain and activation domain proteins in HT1080 human fibrosarcoma cells; assay type: functional; how it was run: as §2
HT-1080 [4] = test: as §1; assay type: functional; how it was run: as §2
HT-1080 [5] = test: as §3; assay type: functional, cell-based; how it was run: as §2
HT-1080 [6] = test: Compound was induced transcription stably transfected with constructs encoding separate DNA-binding domain and activation domain proteins in HT1080 human fibrosarcoma cells; No induction; assay type: functional, cell-based; how it was run: as §2
HT-1080 [7] = test: Compound was induced transcription stably transfected with constructs encoding separate DNA-binding domain and activation domain proteins in HT1080 human fibrosarcoma cells;No induction; assay type: functional, cell-based; how it was run: as §2

Chain of Peptidyl-prolyl cis-trans isomerase FKBP1A (P62942 2-108 F37V limits assumed): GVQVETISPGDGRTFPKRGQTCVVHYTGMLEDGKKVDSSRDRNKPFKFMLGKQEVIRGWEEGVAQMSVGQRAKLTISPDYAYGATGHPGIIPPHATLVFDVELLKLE

Row | pIC50 [1] | pEC50 (HT-1080 [5]) | SMILES | Expression (HT-1080 [3]) [%] | also measured
1 | 8.09 |  | COc1ccc(CC[C@@H](OC(=O)[C@@H]2CCCCN2C(=O)[C@@H](C)c2cc(OC)c(OC)c(OC)c2)c2cccc(OCC(=O)O)c2)cc1OC |  | 
2 | 7.19 |  | CCC(CC)NC(=O)N1CCCC[C@H]1C(=O)O[C@H](CCc1ccc(OC)c(OC)c1)c1cccc(OCC(=O)O)c1 |  | 
3 | 7.82 |  | CC[C@H](C(=O)N1CCCC[C@H]1C(=O)O[C@H](CCc1cccnc1)c1cccc(OCC(=O)O)c1)c1cc(OC)c(OC)c(OC)c1 |  | 
4 |  | 7.96 | CCC(CC)NC(=O)N1CCCC[C@H]1C(=O)O[C@H](CCc1ccc(OC)c(OC)c1)c1cccc(OCC(=O)NCCNC(=O)COc2cccc([C@@H](CCc3ccc(OC)c(OC)c3)OC(=O)[C@@H]3CCCCN3C(=O)NC(CC)CC)c2)c1 | 138 | pEC50 (HT-1080 [2]): 7.72; Expression (HT-1080 [4]): 106%
5 |  | 7.09 | CC[C@H](C(=O)N1CCCC[C@H]1C(=O)O[C@H](CCc1cccnc1)c1cccc(OCC(=O)NCCNC(=O)COc2cccc([C@@H](CCc3cccnc3)OC(=O)[C@@H]3CCCCN3C(=O)[C@@H](CC)c3cc(OC)c(OC)c(OC)c3)c2)c1)c1cc(OC)c(OC)c(OC)c1 | 29 | EC50 (HT-1080 [6]): No induction
6 | 8.26 |  | CC[C@H](C(=O)N1CCCC[C@H]1C(=O)O[C@H](CCc1ccccc1)c1cccc(OCC(=O)O)c1)c1cc(OC)c(OC)c(OC)c1 |  | 
7 | 7.36 |  | CCC(C)(C)C(=O)C(=O)N1CCCC[C@H]1C(=O)O[C@H](CCc1ccc(OC)c(OC)c1)c1cccc(OCC(=O)O)c1 |  | 
8 | 7.59 |  | CC[C@H](C(=O)N1CCCC[C@H]1C(=O)O[C@H](CCc1ccc(OC)c(OC)c1)c1cccc(OCC(=O)O)c1)c1ccc2c(c1)OCO2 |  | 
9 |  | 8.40 | CC[C@H](C(=O)N1CCCC[C@H]1C(=O)O[C@H](CCc1ccc(OC)c(OC)c1)c1cccc(OCC(=O)NCCNC(=O)COc2cccc([C@@H](CCc3ccc(OC)c(OC)c3)OC(=O)[C@@H]3CCCCN3C(=O)[C@@H](CC)c3ccccc3)c2)c1)c1ccccc1 | 100 | pEC50 (HT-1080 [2]): 8.10; Expression (HT-1080 [4]): 100%
10 |  | 8.22 | CC[C@H](C(=O)N1CCCC[C@H]1C(=O)O[C@H](CCc1ccc(OC)c(OC)c1)c1cccc(OCC(=O)NCCNC(=O)COc2cccc([C@@H](CCc3ccc(OC)c(OC)c3)OC(=O)[C@@H]3CCCCN3C(=O)[C@@H](CC)c3ccc4c(c3)OCO4)c2)c1)c1ccc2c(c1)OCO2 | 105 | pEC50 (HT-1080 [2]): 8.05; Expression (HT-1080 [4]): 53%
11 |  | 6.72 | CO[C@H]1C[C@@H](C)C/C(C)=C/[C@@H](C/C=C/CC2/C=C(\C)C[C@H](C)C[C@H](OC)[C@H]3O[C@@](O)(C(=O)C(=O)N4CCCCC4C(=O)O[C@H](/C(C)=C/[C@@H]4CC[C@@H](O)[C@H](OC)C4)[C@H](C)[C@@H](O)CC2=O)[C@H](C)C[C@H]3OC)C(=O)C[C@H](O)[C@@H](C)[C@@H](/C(C)=C/[C@@H]2CC[C@@H](O)[C@H](OC)C2)OC(=O)C2CCCCN2C(=O)C(=O)C2O[C@H]1[C@H](OC)C[C@H]2C (some centres undefined) | 39 | EC50 (HT-1080 [6]): No induction
12 |  | 8.40 | COc1ccc(CC[C@@H](OC(=O)[C@@H]2CCCCN2C(=O)[C@@H](C)c2cc(OC)c(OC)c(OC)c2)c2cccc(OCC(=O)NCCNC(=O)COc3cccc([C@@H](CCc4ccc(OC)c(OC)c4)OC(=O)[C@@H]4CCCCN4C(=O)[C@@H](C)c4cc(OC)c(OC)c(OC)c4)c3)c2)cc1OC | 89 | EC50 (HT-1080 [7]): No induction
13 |  | 6.75 | CCC(C)(C)C(=O)C(=O)N1CCCC[C@H]1C(=O)O[C@H](CCc1ccc(OC)c(OC)c1)c1cccc(OCC(=O)NCCNC(=O)COc2cccc([C@@H](CCc3ccc(OC)c(OC)c3)OC(=O)[C@@H]3CCCCN3C(=O)C(=O)C(C)(C)CC)c2)c1 | 149 | pEC50 (HT-1080 [2]): 6.53; Expression (HT-1080 [4]): 17%
14 | 7.92 |  | CC[C@@H]1/C=C(\C)C[C@H](C)C[C@H](OC)[C@H]2OC(C(=O)C(=O)N3CCCCC3C(=O)O[C@H](/C(C)=C/[C@@H]3CC[C@@H](O)[C@H](OC)C3)[C@H](C)[C@@H](O)CC1=O)[C@H](C)C[C@H]2OC (some centres undefined) |  | 
15 |  | 7.70 | COc1ccc(CC[C@@H](OC(=O)[C@@H]2CCCCN2C(=O)Cc2ccccc2)c2cccc(OCC(=O)NCCNC(=O)COc3cccc([C@@H](CCc4ccc(OC)c(OC)c4)OC(=O)[C@@H]4CCCCN4C(=O)Cc4ccccc4)c3)c2)cc1OC | 150 | pEC50 (HT-1080 [2]): 8.00; Expression (HT-1080 [4]): 7%
16 |  | 7.24 | CC[C@H](C(=O)N1CCCC[C@H]1C(=O)O[C@H](CCc1ccccc1)c1cccc(OCC(=O)NCCNC(=O)COc2cccc([C@@H](CCc3ccccc3)OC(=O)[C@@H]3CCCCN3C(=O)[C@@H](CC)c3cc(OC)c(OC)c(OC)c3)c2)c1)c1cc(OC)c(OC)c(OC)c1 | 97 | EC50 (HT-1080 [6]): No induction
17 | 8.09 |  | CC[C@H](C(=O)N1CCCC[C@H]1C(=O)O[C@H](CCc1ccc(OC)c(OC)c1)c1cccc(OCC(=O)O)c1)c1cc(OC)c(OC)c(OC)c1 (stereo in doubt; form 1) |  | 
18 |  | 8.52 | CC[C@H](C(=O)N1CCCC[C@H]1C(=O)O[C@H](CCc1ccc(OC)c(OC)c1)c1cccc(OCC(=O)NCCNC(=O)COc2cccc([C@@H](CCc3ccc(OC)c(OC)c3)OC(=O)[C@@H]3CCCCN3C(=O)[C@@H](CC)c3cc(OC)c(OC)c(OC)c3)c2)c1)c1cc(OC)c(OC)c(OC)c1 (stereo in doubt; form 1) [RIMIDUCID] |  | 
19 | 8.09 |  | CC[C@H](C(=O)N1CCCC[C@H]1C(=O)O[C@H](CCc1ccc(OC)c(OC)c1)c1cccc(OCC(=O)O)c1)c1cc(OC)c(OC)c(OC)c1 (stereo in doubt; form 2) |  | 
20 |  |  | CC[C@H](C(=O)N1CCCC[C@H]1C(=O)O[C@H](CCc1ccc(OC)c(OC)c1)c1cccc(OCC(=O)NCCNC(=O)COc2cccc([C@@H](CCc3ccc(OC)c(OC)c3)OC(=O)[C@@H]3CCCCN3C(=O)[C@@H](CC)c3cc(OC)c(OC)c(OC)c3)c2)c1)c1cc(OC)c(OC)c(OC)c1 (stereo in doubt; form 2) [RIMIDUCID] | 79 | EC50 (HT-1080 [6]): No induction
